Data as given in article PMC12091843 (Chemmedchem, 2025).
In brackets after ≈: the same amount, converted by molar mass. Read-outs that look alike come from different tables or passages of the source.

Columns and labels:
[1] = biological target: AB ATP synthase (UniProt A3M139+B2I0Z6); type: biochemical, Acinetobacter baumannii; details: for Inhibition of AB ATP synthase (in words): even at high / highest concentrations tested
[2] = biological target: PA ATP synthase (Pseudomonas aeruginosa, UniProt Q9HT14+Q9HT15); assay: biochemical; details: for Inhibition of PA ATP synthase (in words): even at high / highest concentrations tested
[3] = tested on: MT ATP synthase; details: cited from earlier work
[4] = tested on: AB 17978; assay: Broth microdilution antibacterial activity; type: cell-based; details: Acinetobacter baumannii, read-out: MIC AB 17978
[5] = tested on: PA 2108 (MDR); assay: Broth microdilution antibacterial activity; type: cell-based, Pseudomonas aeruginosa; details: for MIC: Pseudomonas aeruginosa; for Antibacterial activity against PA (in words): highest concentration tested
[6] = tested on: AB 1605 (MDR); assay: Broth microdilution antibacterial activity; type: cell-based; details: Acinetobacter baumannii, read-out: MIC AB 1605 (MDR)
[7] = tested on: AB (17978 and 1605); assay: Broth microdilution antibacterial activity, AB strains summarised in the text; type: cell-based, Acinetobacter baumannii; details: for Antibacterial activity against AB strains (in words): highest concentration tested; for MIC: Acinetobacter baumannii, read-out: MICs against AB, one or both strains tested
[8] = tested on: PA ETC; assay: Inhibition of NADH-driven H+ pumping of the ETC in PA inverted vesicles; type: biochemical, Pseudomonas aeruginosa
In short: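 Inverted inner-membrane vesicles came from P. aeruginosa ATCC 9027 (LB, 37°C, 150 rpm, late exponential). Cells were homogenizer-lysed in Tris-HCl pH 7.5/MgCl2/glycerol buffer, cleared at 9,000 x g, and vesicles pelleted at 169,000 x g. Assay used vesicles at 0.5 mg/mL in HEPES/300 mM KCl pH 7.5 with ACMA and test compound in DMSO. NADH to 0.8 mM started pumping; nigericin stopped it. Fluorescence Ex 415/Em 485 nm; percent quenching normalized to no-inhibitor control.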

## COc1nc2ccc(Br)cc2cc1[C@@H](c1ccccc1)[C@@](O)(CCN(C)C)c1cccc2ccccc12 [BDQ, bedaquiline, reference compound]
[1]
  Inhibition of AB ATP synthase (in words): does not fully inhibit
[2]
  Inhibition of PA ATP synthase (in words): does not fully inhibit
[3]
  Potency against MT ATP synthase (in words): nanomolar potency

## O=C(N[C@H](CO)[C@H](O)c1ccc([N+](=O)[O-])cc1)C(Cl)Cl [Chloramphenicol, reference compound]
[4]
  MIC: 64 µg/mL (≈ 198 µM)
[5]; read-out: MIC PA 2108 (MDR)
  MIC: 64 µg/mL (≈ 198 µM)

## c1ccc(CSc2nc3ccccc3cc2CNCc2ccc(N3CCCCC3)cc2)cc1 [WSA248, 1‐(2‐(benzylthio)quinolin‐3‐yl)‐N‐(4‐(piperidin‐1‐yl)benzyl)methanamine]
[1]
  Inhibition of AB ATP synthase (in words): no significant inhibition
[2]
  Inhibition of PA ATP synthase (in words): no significant inhibition
[4]
  MIC: > 128 µg/mL
[6]
  MIC: > 128 µg/mL
[5]; read-out: MIC PA 2108 (MDR)
  MIC: > 128 µg/mL
[5]
  Antibacterial activity against PA (in words): inactive
[7]
  Antibacterial activity against AB strains (in words): inactive

## c1ccc(CSc2nc3ccccc3cc2CNCc2ccc(CN3CCCC3)cc2)cc1 [WSA249, 1‐(2‐(benzylthio)quinolin‐3‐yl)‐N‐(4‐(pyrrolidin‐1‐ylmethyl)benzyl)methanamine]
[4]
  MIC: 32 µg/mL (≈ 70.5 µM)
[6]
  MIC: 64 µg/mL (≈ 141 µM)
[5]; read-out: MIC PA 2108 (MDR)
  MIC: 16 µg/mL (≈ 35.3 µM)
[5]; read-out: MIC against MDR PA
  MIC: 16 µg/mL (≈ 35.3 µM)

## CN1CCN(CCNCc2cc3ccccc3nc2SCc2ccccc2)CC1 [WSA250, N‐((2‐(benzylthio)quinolin‐3‐yl)methyl)‐2‐(4‐methylpiperazin‐1‐yl)ethan‐1‐amine]
[4]
  MIC: 64 µg/mL (≈ 157 µM)
[6]
  MIC: 128 µg/mL (≈ 315 µM)
[5]; read-out: MIC PA 2108 (MDR)
  MIC: 64 µg/mL (≈ 157 µM)

## CCN1CCC(CCNCc2cc3cc(OC)c(OC)c(OC)c3nc2SCc2ccccc2)CC1 [WSA251, N‐((2‐(benzylthio)‐6,7,8‐trimethoxyquinolin‐3‐yl)methyl)‐2‐(1‐ethylpiperidin‐4‐yl)ethan‐1‐amine]
[4]
  MIC: 128 µg/mL (≈ 251 µM)
[6]
  MIC: > 128 µg/mL
[5]; MIC comparison
  Fold less potent than WSA236 against PA (antibacterial): 4 fold
[5]; read-out: MIC PA 2108 (MDR)
  MIC: 128 µg/mL (≈ 251 µM)
[7]; MIC comparison
  Fold less potent than WSA236 against AB (antibacterial): 2 fold

## COc1cc2cc(CNCCC3CCN(C4CCCC4)CC3)c(SCc3ccccc3)nc2c(OC)c1OC [WSA252, N‐((2‐(benzylthio)‐6,7,8‐trimethoxyquinolin‐3‐yl)methyl)‐2‐(1‐cyclopentylpiperidin‐4‐yl)ethan‐1‐amine]
[4]
  MIC: 64 µg/mL (≈ 116 µM)
[5]; read-out: MIC PA 2108 (MDR)
  MIC: 64 µg/mL (≈ 116 µM)

## COc1cc2cc(CNCCN3CCN(C)CC3)c(SCc3ccccc3)nc2c(OC)c1OC [WSA253, N‐((2‐(benzylthio)‐6,7,8‐trimethoxyquinolin‐3‐yl)methyl)‐2‐(4‐methylpiperazin‐1‐yl)ethan‐1‐amine]
[1]
  Fold improvement of IC50 for AB by trimethoxy modification: 3 fold
[2]
  Fold worsening of IC50 for PA by trimethoxy modification: ~3 fold
[4]
  MIC: 128 µg/mL (≈ 258 µM)
[6]
  MIC: > 128 µg/mL
[5]; read-out: MIC PA 2108 (MDR)
  MIC: 128 µg/mL (≈ 258 µM)

## CCN1CCC(CCNCc2cc3cc(Br)ccc3nc2SCc2ccccc2)CC1 [WSA254, N‐((2‐(benzylthio)‐6‐bromoquinolin‐3‐yl)methyl)‐2‐(1‐ethylpiperidin‐4‐yl)ethan‐1‐amine]
[4]
  MIC: 16 µg/mL (≈ 32.1 µM)
[5]; read-out: MIC PA 2108 (MDR)
  MIC: 32 µg/mL (≈ 64.2 µM)
[7]
  MIC: 8 to 16 µg/mL (≈ 16 to 32.1 µM)

## Brc1ccc2nc(SCc3ccccc3)c(CNCCC3CCN(C4CCCC4)CC3)cc2c1 [WSA255, N‐((2‐(benzylthio)‐6‐bromoquinolin‐3‐yl)methyl)‐2‐(1‐cyclopentylpiperidin‐4‐yl)ethan‐1‐amine]
[2]
  IC50: 427 nM
[8]; PA ETC IC50 versus PA ATP synthase IC50
  Fold less potent against the ETC compared to ATP synthase: more than 7 fold
[8]; PA vesicles, dose response fit
  PA ETC IC50: 1.7 µg/mL
[4]
  MIC: 16 µg/mL (≈ 29.7 µM)
[5]; read-out: MIC PA 2108 (MDR)
  MIC: 32 µg/mL (≈ 59.4 µM)
[7]
  MIC: 8 to 16 µg/mL (≈ 14.9 to 29.7 µM)

## Brc1ccc2nc(SCc3ccccc3)c(CNCc3ccc(CN4CCCC4)cc3)cc2c1 [WSA256, 1‐(2‐(benzylthio)‐6‐bromoquinolin‐3‐yl)‐N‐(4‐(pyrrolidin‐1‐ylmethyl)benzyl)methanamine]
[4]
  MIC: > 128 µg/mL
[6]
  MIC: > 128 µg/mL
[5]; read-out: MIC PA 2108 (MDR)
  MIC: > 128 µg/mL
[5]
  Antibacterial activity against PA (in words): inactive
[7]
  Antibacterial activity against AB strains (in words): inactive

## CN1CCN(CCNCc2cc3cc(Br)ccc3nc2SCc2ccccc2)CC1 [WSA257, N‐((2‐(benzylthio)‐6‐bromoquinolin‐3‐yl)methyl)‐2‐(4‐methylpiperazin‐1‐yl)ethan‐1‐amine]
[2]
  IC50: 268 nM
[4]
  MIC: 8 µg/mL (≈ 16.5 µM)
[6]
  MIC: 16 µg/mL (≈ 33 µM)
[5]; read-out: MIC PA 2108 (MDR)
  MIC: 16 µg/mL (≈ 33 µM)
[5]; read-out: MIC against MDR PA
  MIC: 16 µg/mL (≈ 33 µM)
[7]
  MIC: 8 to 16 µg/mL (≈ 16.5 to 33 µM)

## CCN1CCC(CCNCc2cc3cc(-c4ccccc4)ccc3nc2SCc2ccccc2)CC1 [WSA261, N‐((2‐(benzylthio)‐6‐phenylquinolin‐3‐yl)methyl)‐2‐(1‐ethylpiperidin‐4‐yl)ethan‐1‐amine]
[4]
  MIC: 8 µg/mL (≈ 16.1 µM)
[6]
  MIC: 16 µg/mL (≈ 32.3 µM)
[5]; read-out: MIC PA 2108 (MDR)
  MIC: 64 µg/mL (≈ 129 µM)
[7]
  MIC: 8 to 16 µg/mL (≈ 16.1 to 32.3 µM)

## c1ccc(CSc2nc3ccc(-c4ccccc4)cc3cc2CNCCC2CCN(C3CCCC3)CC2)cc1 [WSA262, N‐((2‐(benzylthio)‐6‐phenylquinolin‐3‐yl)methyl)‐2‐(1‐cyclopentylpiperidin‐4‐yl)ethan‐1‐amine]
[4]
  MIC: 32 µg/mL (≈ 59.7 µM)
[5]; read-out: MIC PA 2108 (MDR)
  MIC: 64 µg/mL (≈ 119 µM)

## c1ccc(CSc2nc3ccc(-c4ccccc4)cc3cc2CNCc2ccc(CN3CCCC3)cc2)cc1 [WSA269, 1‐(2‐(benzylthio)‐6‐phenylquinolin‐3‐yl)‐N‐(4‐(pyrrolidin‐1‐ylmethyl)benzyl)methanamine]
[4]
  MIC: > 128 µg/mL
[6]
  MIC: > 128 µg/mL
[5]; read-out: MIC PA 2108 (MDR)
  MIC: > 128 µg/mL
[5]
  Antibacterial activity against PA (in words): inactive
[7]
  Antibacterial activity against AB strains (in words): inactive

## CN1CCN(CCNCc2cc3cc(-c4ccccc4)ccc3nc2SCc2ccccc2)CC1 [WSA270, N‐((2‐(benzylthio)‐6‐phenylquinolin‐3‐yl)methyl)‐2‐(4‐methylpiperazin‐1‐yl)ethan‐1‐amine]
[4]
  MIC: 16 µg/mL (≈ 33.1 µM)
[5]; read-out: MIC PA 2108 (MDR)
  MIC: 32 µg/mL (≈ 66.3 µM)
[7]
  MIC: 8 to 16 µg/mL (≈ 16.6 to 33.1 µM)
